Measured values from different studies.
Compare with care: the assays were run in different laboratories.
Target: Serine/threonine-protein kinase D1 (PRKD1, Homo sapiens, UniProt Q15139)
One construct used (Q15139 1-912): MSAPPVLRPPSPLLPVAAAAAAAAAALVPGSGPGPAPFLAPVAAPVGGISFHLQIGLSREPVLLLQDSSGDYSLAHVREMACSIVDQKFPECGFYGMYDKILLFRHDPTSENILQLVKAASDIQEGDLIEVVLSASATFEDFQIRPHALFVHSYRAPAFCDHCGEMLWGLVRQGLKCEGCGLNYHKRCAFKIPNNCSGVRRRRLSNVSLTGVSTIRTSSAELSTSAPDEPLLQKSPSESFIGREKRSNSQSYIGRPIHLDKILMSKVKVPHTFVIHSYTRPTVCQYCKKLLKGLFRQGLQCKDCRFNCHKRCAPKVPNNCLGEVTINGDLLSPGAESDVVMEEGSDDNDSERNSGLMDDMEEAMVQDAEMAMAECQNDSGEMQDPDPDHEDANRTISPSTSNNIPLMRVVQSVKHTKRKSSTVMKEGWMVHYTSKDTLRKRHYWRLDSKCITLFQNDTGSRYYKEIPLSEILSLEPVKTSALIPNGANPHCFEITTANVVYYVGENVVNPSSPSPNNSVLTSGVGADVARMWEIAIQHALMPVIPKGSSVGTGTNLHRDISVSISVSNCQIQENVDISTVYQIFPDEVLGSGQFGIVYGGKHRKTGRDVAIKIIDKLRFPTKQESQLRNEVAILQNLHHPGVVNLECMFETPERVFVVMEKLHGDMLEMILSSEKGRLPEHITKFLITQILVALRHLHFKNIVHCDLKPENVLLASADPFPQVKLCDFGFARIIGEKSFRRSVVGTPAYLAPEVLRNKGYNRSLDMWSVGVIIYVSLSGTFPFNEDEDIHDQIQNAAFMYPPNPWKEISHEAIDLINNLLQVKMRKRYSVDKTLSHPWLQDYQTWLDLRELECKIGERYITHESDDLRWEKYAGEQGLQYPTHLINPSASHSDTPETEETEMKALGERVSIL

`O=C(c1ccc(Nc2ncc(Cl)c(-c3cc4ccccc4s3)n2)cc1)N1CCC(N2CCCC2)CC1` has a remaining binding of 28% (binding; competition with immobilised ligand; 1 µM).
For `COc1cnc(Nc2cccc(S(N)(=O)=O)c2)nc1N1CCN(c2ccccc2)C(=O)C1`, the remaining binding was 100% (binding; competition with immobilised ligand; 1 µM).
`C[C@@]1(Cc2ccc(C#N)cc2)C(=O)N(c2cc(Cl)cc(Cl)c2)c2ncc(C(=O)NC3(c4nc(C5CCC5)no4)CC3)n21` gave a remaining binding of 86% (cell-free assay; competition with immobilised ligand; 1 µM).
The remaining binding of `CN(C)c1ncc(F)c(-c2cnn3ncccc23)n1` is reported as 100% (binding; 1 µM).
For `CCCOc1ccc([C@@H]2[C@@H](C(=O)O)[C@H](c3ccc4c(c3)OCO4)CN2CC(=O)Nc2c(CC)cccc2CC)cc1`, the remaining binding was 96% (cell-free assay; competition with immobilised ligand; 1 µM).
For `COc1ccnn2ncc(-c3ccnc(N(C)C)n3)c12`, the remaining binding was 100% (binding; 1 µM).
With `O=C(NCCCN1CCOCC1)c1ccc(Nc2ncc(Cl)c(-c3ccc(Cl)s3)n2)cc1` the remaining binding was 30% (binding; competition with immobilised ligand; 1 µM).
With `COc1ncc2cc3ccccc3nc2c1C#N` the remaining binding was 87% (cell-free assay; competition with immobilised ligand; 5 µM).
For `Cc1cc(NC(=O)c2cccc(S(F)(F)(F)(F)F)c2)cc(-n2ccn3nc(-c4cccnc4)cc23)c1`, the remaining binding was 100% (cell-free assay; competition with immobilised ligand; 1 µM).
`O=C(NCCCN1CCOCC1)c1ccc(Nc2nccc(-c3cc4ccccc4s3)n2)cc1` gave a remaining binding of 47% (binding; competition with immobilised ligand; 1 µM).
`O=C(Nc1c[nH]nc1C(=O)NC1CCNCC1)c1cc(F)cc(F)c1` has a remaining binding of 94% (binding; competition with immobilised ligand; 1 µM).
`N[C@H]1CCN(c2nccc(-c3cnn4ncccc34)n2)C1` gave a remaining binding of 65% (binding; 1 µM).
For `C[C@H](c1ccnc(Nc2nc3ccc(-c4cc(N(C)C)ncn4)cc3[nH]2)c1)N1CCN(C(=O)CC(F)(F)F)CC1`, the remaining binding was 100% (cell-free assay; competition with immobilised ligand; 0.1 µM).
With `c1cnn2ncc(-c3ccnc(N4CCC45COC5)n3)c2c1` the remaining binding was 87% (binding; 1 µM).
For `COCCOc1nc(-c2ccc(Cl)nc2)nc2c1CN(C(=O)c1ncn3ccccc13)CC2`, the remaining binding was 90% (cell-free assay; competition with immobilised ligand; 0.1 µM).
With `Cc1cnn2ncc(-c3ccnc(N(C)C)n3)c2c1` the remaining binding was 95% (binding; 1 µM).
For `CN([C@@H]1CCc2c(CC(=O)O)c3cc(S(C)(=O)=O)ccc3n2C1)S(=O)(=O)c1ccc(F)cc1`, the remaining binding was 75% (cell-free assay; competition with immobilised ligand; 1 µM).
The remaining binding of `FC(F)(F)Oc1cccc(-c2cnc3ccc(-c4ccncc4)nn23)c1` is reported as 100% (cell-free assay; competition with immobilised ligand; 5 µM).
`CN(C)c1nccc(-c2cnn3ncccc23)n1` has a remaining binding of 57% (binding; 1 µM).
The remaining binding of `CCN1CCN(Cc2ccc(C(=O)Nc3ccc(C)c(Oc4ccc5c(c4)CC(=O)N5)c3)cc2C(F)(F)F)CC1` is reported as 96% (binding; competition with immobilised ligand; 1 µM).
